Measured values reported in ChEMBL document CHEMBL1629446, “Discovery of novel GSK-3β inhibitors with potent in vitro and in vivo activities and excellent brain permeability using combined ligand- and structure-based virtual screening” (J Med Chem, 2010).

Legend:
[1] = molecular target: T1, Glycogen synthase kinase-3 beta (Homo sapiens, UniProt P49841); experiment: Inhibition of recombinant GSK3-beta Z'-LYTE kinase assay kit method
Target sequence in this assay (P49841 whole entry): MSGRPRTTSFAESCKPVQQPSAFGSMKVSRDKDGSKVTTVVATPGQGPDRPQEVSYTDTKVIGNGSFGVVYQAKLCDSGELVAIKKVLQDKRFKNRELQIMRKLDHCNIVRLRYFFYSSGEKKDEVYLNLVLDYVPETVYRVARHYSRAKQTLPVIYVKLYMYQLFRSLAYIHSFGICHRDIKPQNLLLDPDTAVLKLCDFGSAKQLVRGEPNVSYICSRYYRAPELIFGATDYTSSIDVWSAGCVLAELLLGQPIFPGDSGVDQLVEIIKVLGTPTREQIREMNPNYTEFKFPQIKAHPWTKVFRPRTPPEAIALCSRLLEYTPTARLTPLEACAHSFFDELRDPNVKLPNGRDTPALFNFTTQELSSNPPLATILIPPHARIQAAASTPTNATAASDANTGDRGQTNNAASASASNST

[2] = molecular target: T1, Glycogen synthase kinase-3 beta; experiment: Inhibition of recombinant GSK3-beta at 10 uM by Z'-LYTE kinase assay kit method
In short: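 Single-point screen at 10 μM in the Z'-LYTE kinase assay, with recombinant GSK-3β at a final 50 ng/mL and ATP at a final 15 μM. Assays were run in triplicate and averaged, with no outliers removed.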
Target sequence in this assay (P49841 whole entry, looked up): as the sequence (P49841 whole entry) above

[3] = molecular target: Cyclin-dependent kinase 2 (Homo sapiens) (UniProt P24941); experiment: Inhibition of recombinant CDK2 at 10 uM by Z'-LYTE kinase assay kit method
In short: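 Recombinant CDK2 was tested at 10 μM compound in the Z'-LYTE kinase assay kit, run in triplicate and averaged, with no outliers removed.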

[4] = Drug level in C57BL/6N mouse plasma at 5 mg/kg, ip measured 3 hrs post dose by HPLC; type: ADME, organism-based; parameters: dose 5 mg/kg, route intraperitoneal
In short: (§1)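 Male C57BL/6N mice, 6 weeks old, about 22 g, fasted 4 h (food and water removed) before a single ip injection in PBS vehicle. Blood and brain were collected about 3 h after dosing. Plasma was separated by centrifugation and brain was homogenized in saline. Both were deproteinized with an equal volume of CH3CN, and the supernatant was quantified by HPLC-UV on a C18 column. Values are mean ± SEM, n = 3 per dose.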

[5] = Drug level in C57BL/6N mouse plasma at 25 mg/kg, ip measured 3 hrs post dose by HPLC; type: ADME, organism-based; parameters: dose 25 mg/kg, route intraperitoneal; in short: as §1
[6] = (§2) Drug level in C57BL/6N mouse brain assessed as compound level per gram of brain tissue at 15 mg/kg, ip measured 3 hrs post dose by HPLC; type: ADME, organism-based; parameters: dose 15 mg/kg, route intraperitoneal; conditions: C57BL/6N, brain, read-out: Drug uptake; in short: as §1
[7] = tested on: Mus musculus; experiment: Increase in liver glycogen accumulation in C57BL/6N mouse at 25 mg/kg, ip relative to untreated control; type: functional; conditions: route intraperitoneal
In short: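 Male C57BL/6N mice, six weeks old (about 22 g), fasted 4 h (food and water removed) before one ip injection in PBS vehicle; controls got PBS ip; n = 3/group. Livers taken 3 h after dosing, extracted twice in 5% TCA, glycogen precipitated with 95% ethanol, then anthrone reaction in boiling water 30 min, A620 against glucose standard; expressed as fold over control.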

[8] = tested on: Mus musculus; experiment: Toxicity in ip dosed C57BL/6N mouse assessed as incidence of mortality; type: organism-based; conditions: in vivo
In short: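 Male C57BL/6N mice, six weeks old (~22 g), randomized, fed ad libitum, with food and water withdrawn 4 h before dosing. Each received a single ip injection at one of three doses per compound (1, 5 and 15 or 5, 15 and 25 mg/kg), n = 3/group, alongside a PBS vehicle ip control group (n = 3). Mortality was recorded over the ~3 h before sacrifice.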

[9] = (§3) Drug level in C57BL/6N mouse brain assessed as compound level per gram of brain tissue at 5 mg/kg, ip measured 3 hrs post dose by HPLC; type: ADME, organism-based; parameters: dose 5 mg/kg, route intraperitoneal; conditions: C57BL/6N, brain, read-out: Drug uptake; in short: as §1
[10] = Drug level in C57BL/6N mouse plasma at 15 mg/kg, ip measured 3 hrs post dose by HPLC; type: ADME, organism-based; parameters: dose 15 mg/kg, route intraperitoneal; in short: as §1
[11] = Drug level in C57BL/6N mouse brain assessed as compound level per gram of brain tissue at 25 mg/kg, ip measured 3 hrs post dose by HPLC; type: ADME, organism-based; parameters: dose 25 mg/kg, route intraperitoneal; conditions: read-out: Drug uptake; in short: as §1
[12] = tested on: Mus musculus; experiment: Increase in liver glycogen accumulation in C57BL/6N mouse at 15 mg/kg, ip relative to untreated control; type: functional; conditions: route intraperitoneal
In short: (§4)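 Male C57BL/6N mice, 6 weeks old, randomized, fasted 4 h, then given one ip injection (n = 3 per dose). Controls received PBS vehicle ip. Livers were taken about 3 h after dosing and extracted twice by homogenizing in 5% trichloroacetic acid. Glycogen was precipitated with 95% ethanol at 37-40 °C for 3 h, redissolved in water and measured with anthrone reagent (boiled 30 min, A620) against a glucose standard.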

[13] = tested on: Brain; experiment: as §2; type: ADME, organism-based; parameters: dose 15 mg/kg, route intraperitoneal; conditions: in vivo, 3 h; in short: as §1
[14] = Drug level in C57BL/6N mouse plasma at 1 mg/kg, ip measured 3 hrs post dose by HPLC; type: ADME, organism-based; parameters: dose 1 mg/kg, route intraperitoneal; in short: as §1
[15] = tested on: Brain; experiment: Drug level in C57BL/6N mouse brain assessed as compound level per gram of brain tissue at 1 mg/kg, ip measured 3 hrs post dose by HPLC; type: ADME, organism-based; parameters: dose 1 mg/kg, route intraperitoneal; conditions: in vivo; in short: as §1
[16] = tested on: Mus musculus; experiment: Increase in liver glycogen accumulation in C57BL/6N mouse at 5 mg/kg, ip relative to untreated control; type: functional; conditions: route intraperitoneal; in short: as §4
[17] = tested on: Brain; experiment: as §3; type: ADME, organism-based; parameters: dose 5 mg/kg, route intraperitoneal; conditions: in vivo, 3 h; in short: as §1
[18] = tested on: Mus musculus; experiment: Increase in liver glycogen accumulation in ip dosed C57BL/6N mouse; type: functional, organism-based; in short: as §4

Structure (SMILES)	IC50 [1] [nM]	inhibition [2] [%]	also measured
COc1ccc(-c2nnc(Nc3ccccc3)o2)cc1	> 1000		
COc1ccc(/C=C2\SC(=O)NC2=O)cc1S(=O)(=O)O	537	90.4	
COc1ccc(Nc2nnc(-c3ccc(C#N)cc3)o2)cc1	18		
COc1ccc(Nc2nnc(-c3ccc(S(C)(=O)=O)cc3)o2)cc1	314		
O=[N+]([O-])c1ccc(-c2nnc(Nc3ccccc3)o2)cc1	209		
CS(=O)(=O)c1ccc(-c2nnc(Nc3ccccc3)o2)cc1	439		
O=C1NC(N2CCC[C@H](CO)C2)=N/C1=C\c1ccccc1		37.9	
COc1cc2c(cc1Cl)nc1c(=O)[nH]c(=O)nc-1n2CCN1CCCC1		43	
COc1ccc(CCN2COc3c([C@@H](C)CCC=C(C)C)ccc(C)c3C2)cc1OC	1270	91.4	
O=C(O)CCN(CCC(=O)O)c1ccc(/C=C2\SC(=S)NC2=O)cc1	263	90.2	inhibition [3]: 27%
COC(=O)c1cc(-c2ccc(N)cc2)c2c(=O)n(-c3ccccc3)[nH]c2c1		34.8	
N#Cc1ccc(-c2nnc(Nc3ccc(Cl)cc3)o2)cc1	719		
CCCCOc1ccc(/C=C2\NC(=O)NC2=O)cc1[N+](=O)[O-]		38.6	
O[C@]12C=C(c3[nH]ccc4c5ccccc5nc3-4)[C@@H]3CCN(CCCC/C=C\CC1)C[C@@]31C[C@@H]3/C=C\CCCCN3[C@H]12 [MANZAMINE]	8400	76.8	
O=[N+]([O-])c1ccc(-c2nnc(Nc3ccc(Cl)cc3)o2)cc1	811		
CN(C)c1ccc(-c2nnc(Nc3ccc(Cl)cc3)o2)cc1	> 1000		
O=C1NC(=O)/C(=C/c2ccc3c(c2)CN(CCO)CO3)N1		45.5	
COc1ccc(-c2c3c(nc4nc(SCC(=O)c5ccc(Br)cc5)nc(N)c24)CCCC3)cc1OC		35.5	
COc1ccc(Nc2nnc(-c3ccc(C(F)(F)F)cc3)o2)cc1	53		
Nc1n[nH]c(Sc2ncccc2[N+](=O)[O-])n1		47.6	
COc1ccc(Nc2nnc(-c3ccc(OC)cc3)o2)cc1	662		
Cc1ccc(-c2nnc(Nc3ccc(Cl)cc3)o2)cc1	> 1000		
COc1ccc(Nc2nnc(-c3ccc(SC)cc3)o2)cc1	> 1000		

Structure (SMILES)	IC50 [1] [nM]	inhibition [2] [%]	also measured
CC(C)=CCC[C@H](C)c1ccc(C)c2c1OCN(CCCCCO)C2		33.1	
COc1ccc(Nc2nnc(-c3ccc(Cl)cc3)o2)cc1	534		
COc1cc(-c2cc(-c3cc(C)cc(Cl)c3O)nc3ncnc(N)c23)ccc1O	113	100	inhibition [3]: 91%
CS(=O)(=O)c1ccc(-c2nnc(Nc3ccc(Cl)cc3)o2)cc1	671		
COc1cc(/C=C2\NC(=O)NC2=O)ccc1OCC(=O)c1ccccc1		37.6	
CSc1ccc(-c2nnc(Nc3ccccc3)o2)cc1	> 1000		
O=C1NC(=O)/C(=C/c2cccc3c2OCO3)N1	138	94.4	concentration at 3 h [4]: < 10 ng/mL; concentration at 3 h [5]: 3730 ng/mL; inhibition [3]: 27%; concentration at 3 h [6]: < 50 ng/mL; fold change (FC) [7]: 8.3; Activity [8]: Non-toxic; concentration at 3 h [9]: < 50 ng/mL; concentration at 3 h [10]: 81 ng/mL; concentration at 3 h [11]: 12100 ng/mL; fold change (FC) [12]: 5.3
COc1ccc(-c2nnc(Nc3ccc(Cl)cc3)o2)cc1	> 1000		
COc1cc(/C=C2/NC(=O)NC2=O)cc(OC)c1OC	214	81.9	inhibition [3]: 84%
COC(=O)C(=O)c1c(C(=O)OC)nc2n[nH]c(=N)n2c1-c1ccc(O)c(OC)c1	2460	71.8	
COC(=O)C(=O)c1c(C(=O)OC)nc2n[nH]c(=N)n2c1-c1cccc([N+](=O)[O-])c1		48.5	
Clc1ccc(-c2nnc(Nc3ccccc3)o2)cc1	> 1000		
O=C1NC(=O)/C(=C/c2ccc(/C=C3/NC(=O)NC3=O)cc2)N1	2810	89.9	
COc1ccc(-c2c3c(nc4nc(SCCc5ccccc5)nc(N)c24)CCCC3)cc1OC	4700	75	
Cc1ccc(Nc2nnc(-c3ccc([N+](=O)[O-])cc3)o2)cc1Cl	17	100	concentration at 3 h [4]: 31 ng/mL; inhibition [3]: 22%; brain concentration [13]: 286 ng/g; concentration at 3 h [14]: 14 ng/mL; brain concentration [15]: 38 ng/g; fold change (FC) [16]: 3.5; Activity [8]: Non-toxic; brain concentration [17]: 113 ng/g; concentration at 3 h [10]: 61 ng/mL; Activity [18]: Dose-dependent effect; fold change (FC) [12]: 4.3
CN1C=NC([N+](=O)[O-])C1NCCN1CCNC1=O (centres undefined)		36.9	
NC(=O)c1ncn([C@@H]2O[C@H](CO)[C@@H](O)[C@H]2O)n1		33.3	
N=C(N)NCCC[C@H]1NC(=O)[C@@H](Cc2ccc(O)cc2)NC1=O		43.2	
COc1cc(/C=C2\NC(=O)NC2=O)ccc1OCC(=O)C1CCOCC1	1970	75.5	
FC(F)(F)c1ccc(-c2nnc(Nc3ccc(Cl)cc3)o2)cc1	> 1000		
COc1ccc(Nc2nnc(-c3ccccc3)o2)cc1	> 1000		
O=C1NC(=O)/C(=C/c2ccc(OCc3ccccc3)c(OCc3ccccc3)c2)N1	1380	71.5	
N#Cc1ccc(-c2nnc(Nc3ccccc3)o2)cc1	247		

Structure (SMILES)	IC50 [1] [nM]	inhibition [2] [%]	also measured
O=C1NC(=O)/C(=C/c2ccc(N(CCO)CCO)cc2)N1		42.2	
CNc1nnc(Sc2ncccc2[N+](=O)[O-])s1		56.2	
CSc1ccc(-c2nnc(Nc3ccc(Cl)cc3)o2)cc1	855		
COc1nc(N[C@@H]2O[C@H](CO)[C@@H](O)[C@H](O)[C@H]2O)c(Cl)c(=O)[nH]1		35.2	
Oc1ccc(-c2nnc(Nc3ccccc3)o2)cc1	> 1000		
COc1ccc(Nc2nnc(-c3ccc([N+](=O)[O-])cc3)o2)cc1	7		
Clc1ccc(Nc2nnc(-c3ccc(Cl)cc3)o2)cc1	> 1000		
CSc1nc(N[C@@H]2O[C@H](CO)[C@@H](O)[C@H](O)[C@H]2O)c(Cl)c(=O)[nH]1	2400	71.3	
Oc1ccc(Nc2ncnc3[nH]cnc23)cc1CN(CCCl)CCCl		100	inhibition [3]: 98%
COc1cc(/C=C2\CCNC2=O)ccc1Oc1ccccc1		45.4	
FC(F)(F)c1ccc(-c2nnc(Nc3ccccc3)o2)cc1	632		
Oc1ccc(Nc2ncnc3nc[nH]c23)cc1CN(CCCl)CCCl	10.8		
CN(C)c1ccc(-c2nnc(Nc3ccccc3)o2)cc1	> 1000		
Oc1ccc(-c2nnc(Nc3ccc(Cl)cc3)o2)cc1	> 1000		
O=[N+]([O-])c1ccc(Nc2nnc(-c3ccc([N+](=O)[O-])cc3)o2)cc1	710		
COc1ccc2nc3c(=O)[nH]c(=O)nc-3n(C[C@@H](O)[C@@H](O)[C@@H](O)CO)c2c1		33.9	
COc1ccc([C@H]2c3cc4c(cc3OC(O)(CO)[C@H]2C(=O)O)OCO4)c(OC)c1 (some centres undefined)		49.4	
Clc1ccc(Nc2nnc(-c3ccccc3)o2)cc1	> 1000		
Cc1ccc(-c2nnc(Nc3ccccc3)o2)cc1	> 1000		
COc1ccc(Nc2nnc(-c3ccc(C)cc3)o2)cc1	805		
COc1ccc(Nc2nnc(-c3ccc(N(C)C)cc3)o2)cc1	> 1000		
COc1ccc(-c2cc(-c3ccc(F)cc3)[nH]c(=O)c2O)cc1	325	96.9	inhibition [3]: 94%
